# In the library only some 1.9% were active in any assay of this set; here they are far more common.
# M4 antag: antagonists of human muscarinic M4 receptor (CHRM4) | CHO-hM4 cells, ACh EC80, Fluo-8 calcium fluorescence | inhibition, % at 3 µM | 360,000 compounds, 0.73% hits;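 active = inhibition above its plate's cutoff, the mean inhibition of sample wells plus 3 SD, cut at about 27% in these data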;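 note: 0% = acetylcholine EC80 with DMSO and 100% = DMSO without agonist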
# CHRM5 antagonist: antagonists of human muscarinic M5 receptor (CHRM5) | P08912 | CHO-hM5 cells, Fluo-8 calcium fluorescence, ACh EC80 | inhibition, % at 3 µM | 360,000 compounds, 0.59% hits | AID 624040;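 active = inhibition above a per-plate cutoff, the mean of that plate's test compounds plus 3 SD, cut at about 27% in these data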;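 note: 0% = acetylcholine EC80 with DMSO and 100% = DMSO without agonist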
# Target sequence (P08912 whole entry, looked up): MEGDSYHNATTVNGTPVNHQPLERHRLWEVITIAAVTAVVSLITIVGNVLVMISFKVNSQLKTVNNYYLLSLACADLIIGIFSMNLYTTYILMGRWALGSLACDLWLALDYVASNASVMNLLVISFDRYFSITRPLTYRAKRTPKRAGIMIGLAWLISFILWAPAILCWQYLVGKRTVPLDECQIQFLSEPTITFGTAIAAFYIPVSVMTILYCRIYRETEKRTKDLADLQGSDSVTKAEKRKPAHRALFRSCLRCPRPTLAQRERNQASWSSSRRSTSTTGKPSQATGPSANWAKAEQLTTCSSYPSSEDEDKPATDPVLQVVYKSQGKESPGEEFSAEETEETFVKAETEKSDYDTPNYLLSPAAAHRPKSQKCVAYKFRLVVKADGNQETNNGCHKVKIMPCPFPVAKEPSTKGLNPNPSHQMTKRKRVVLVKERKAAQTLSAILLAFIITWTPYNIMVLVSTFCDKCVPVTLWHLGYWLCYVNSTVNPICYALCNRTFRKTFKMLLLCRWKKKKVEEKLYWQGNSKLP
# CHRM5 PAM: CHRM5 positive allosteric modulation; P08912; CHO-K1 hM5, Fluo-8 calcium, ACh EC20 PAM; 0% = ACh EC20, 100% = ACh EC100; activation, % at 3 µM; 360,000 compounds, 0.3% hits;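 active = activation above the run cutoff, the mean activation of all test compounds plus 3 SD, cut at about 18% in these data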
#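 Probe or stimulus: acetylcholine, EC20 level; Assay system: human M5 receptor in CHO-K1 cells; Schedule: compound preincubation 140 s before EC20 acetylcholine addition; Technique: intracellular calcium via Fluo-8 fluorescence; Dosing: single-point, 3 µM nominal; Read-out basis: percent activation from peak-over-basal fluorescence ratio, scaled EC20-to-EC100 acetylcholine; Repeats: one well per compound, no replicates.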
# M4 PAM: CHRM4 positive allosteric modulation; P08173; CHO-K1 hM4/Gqi5, Fluo-8 calcium fluorescence, ACh EC20; 0% = ACh EC20, 100% = maximal ACh; activation, % at 3 µM; 360,000 compounds, 0.4% hits; AID 624126;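 active = activation above its plate's cutoff, the mean activation of sample wells plus 3 SD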
# M4 ag: CHRM4 agonism in calcium assay; P08173; 360,000 compounds, 0.14% hits; CHO-K1 hM4/Gqi5, Fluo-8 calcium fluorescence; vehicle 0%, full acetylcholine response 100%; activation, % at 3 µM;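 active = activation above the run mean over all test wells plus 3 SD, cut at about 32% in these data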;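 note: peak over basal fluorescence ratio per well then scaled between controls; 0% = DMSO wells and 100% = acetylcholine at EC100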
# CHRM5 agonist: CHRM5 agonism in calcium assay; CHO-K1 hM5 cells, Fluo-8 calcium fluorescence; 0% DMSO wells, 100% maximal acetylcholine response; activation, % at 3 µM; 360,000 compounds, 0.19% hits;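 active = activation above the run's mean over test compounds plus 3 SD, cut at about 23% in these data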;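 note: signal is peak over basal fluorescence ratio across the kinetic read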
# Active calls of the source: *.
SMILES,M4 antag,CHRM5 antagonist,CHRM5 PAM,M4 PAM,M4 ag,CHRM5 agonist
NS(=O)(=O)c1ccc(S(=O)(=O)NCCc2ccccc2)cc1,11.9,-2.6,-0.5,-6.7,0.9,-1.5
CCOC(=O)c1ccc(N2C(=O)C(O)=C(C(C)=O)C2c2ccc([N+](=O)[O-])cc2)cc1 (stereo not given),-2.0,-4.8,19.4*,-0.4,0.8,4.4
NC(=O)c1ccsc1NC(=O)COC(=O)Cc1cccc2ccccc12,61.1*,54.8*,-21.0,-14.3,22.2,7.9
CC1=C(C(=O)N(C(C)C)C(C)C)CC(CC(=O)NCc2cccs2)C(=O)N1CCC1=CCCCC1 (stereo not given),-13.8,-2.1,0.3,0.8,0.4,-1.7
CCc1cc(C(=O)Cc2nc3ccccc3s2)c(O)cc1OCC(=O)O,36.1*,-3.3,-0.3,6.5,1.1,3.2
O=c1[nH]c(C2CCN(S(=O)(=O)c3ccc([N+](=O)[O-])cc3)CC2)nc2c1nnn2Cc1ccccc1,7.1,5.8,4.2,-2.0,2.1,-2.8
COC(=O)[C@H](CC(C)C)NC(=O)CC[C@H]1O[C@@H](n2cc(C)c(=O)[nH]c2=O)C[C@@H]1O,15.8,11.5,2.4,-4.1,1.4,1.1
Cc1ccc(Nc2ccc(NCc3ccccc3)nn2)cc1C,3.0,-3.7,-9.9,-12.8,11.9,-1.9
O=C(COC(=O)c1cc2ccccc2cc1O)NCc1ccccc1,-6.0,-8.0,18.4*,1.3,2.1,7.0
O=C(Nc1cccc(S(=O)(=O)N2CCCCC2)c1)c1ccccc1NS(=O)(=O)c1ccc(F)cc1,-1.2,41.1*,-11.5,3.1,10.9,5.5
COCCNC(=O)C(c1ccc(C)o1)N(Cc1ccc(F)cc1)C(=O)Cn1nnc2ccccc21 (stereo not given),-8.3,1.4,22.5*,0.6,1.6,-5.1
COC(=O)C1=C(C)NC(C)=C(C(=O)OC)C1c1ccc(NC(C)=O)cc1,2.3,14.4,-15.6,10.3,1.7,43.9*
COc1cccc(NC(=O)Nc2ccc(C)c(Cl)c2)c1,2.5,33.3*,-20.1,-9.8,12.7,4.0
COc1cc(NCCCn2cnc3c(OC)ncnc32)cc(OC)c1OC,-5.4,8.0,2.7,2.0,0.6,0.5
CCC(C)[C@H](N)C(=O)N[C@H]1CCC2C3CC=C4C[C@@H](O)CC[C@]4(C)C3CC[C@@]21C (stereo not given in full),-1.5,3.3,1.3,-1.6,4.6,3.9
CC(=O)Nc1cc(-c2cccc(NS(C)(=O)=O)c2)cn2c(-c3ccc(F)c(Cl)c3)cnc12,6.8,12.4,-7.9,-6.3,18.6,2.6
CCN(CC)CC#CCC1(O)c2ccccc2-c2ccccc21,17.0,23.3,-25.1,-11.1,1.3,-6.4
O=C1CCCc2c1nc(-c1ccc(F)cc1)n2O,8.9,-11.4,20.5*,19.9,0.7,4.5
COc1ccccc1C(=O)N(CCC1CCCN1C)c1nc2ccccc2s1 (stereo not given),11.0,27.4*,-18.5,-25.2,19.9,-10.1
C/C(CC(=O)NCc1ccccc1)=N\NC(=O)c1cnccn1,7.3,-10.1,5.1,31.3*,2.4,-0.7
CC(=O)OCC(=O)N1N=C(c2ccc3ccccc3c2)CC1c1ccccc1 (stereo not given),-5.2,-10.4,2.8,3.1,2.0,2.4
CC(C)CN=Cc1c(O)c([N+](=O)[O-])cc2oc3c(c12)CCCC3,7.7,-1.1,4.0,16.7,-1.6,3.0
O=C(NCC1CCN(Cc2ccccc2F)CC1)C1CCCN(c2ncnc3c2nc2n3CCCCC2)C1 (stereo not given),52.1*,-7.0,-3.8,-21.4,-0.6,-8.8
CCOC(=O)c1c(C)nsc1NC(=O)C1CCCCC1,-25.8,-10.4,7.6,13.5*,-0.7,2.7
O=C(NCc1cccc(C(F)(F)F)c1)C1C(=O)Nc2ccccc2C(=O)N1C1CCCC1 (stereo not given),-5.7,1.0,-3.4,4.7,4.5,1.9
SMILES,M4 antag,CHRM5 antagonist,CHRM5 PAM,M4 PAM,M4 ag,CHRM5 agonist
O=C(COc1ccc(-c2ccccc2)cc1)NNC(=O)NC1CCCCC1,86.7*,-2.4,-6.0,-21.1,2.7,-1.7
Cc1ccc(-n2c(-c3ccc(Cl)cc3)n[nH]c2=S)c(C)c1,20.9,30.4*,-1.6,22.6*,6.0,4.3
OC[C@@H]1CN(Cc2cccc3ccccc23)C[C@H](n2cnc3c(NCc4ccco4)ncnc32)O1,13.4,18.1,-15.4,-10.3,28.3,5.2
Cc1ccc(C(=O)Nc2cccc(C(=O)NCc3ccccc3)c2)o1,26.9*,11.5,-6.3,-0.8,3.7,-3.7
CC(=O)N(C)c1ccc(NC(=O)Nc2ccc(C)c(C)c2)cc1,31.4*,29.4*,-18.7,-11.3,19.4,4.1
O=[N+]([O-])c1ccc(CSc2nnc(-c3cccnc3)o2)cc1,4.8,-11.0,21.5*,-4.6,-0.7,5.6
